Experimental data reported in ChEMBL document CHEMBL1149038 (J Nat Prod, 1994).
pEC50, pIC50: −log10 of the molar value.

How the values were obtained:
[1] = test system: Human immunodeficiency virus 1; test: Antiviral activity against HIV1 3B in human H9 cells assessed as inhibition of viral replication after 3 days by p24 antigen capture assay; assay type: functional, organism-based; details: Human immunodeficiency virus 1, 3B, H9, 72 h
Outline: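 H9 lymphocytes (1 × 10^7 cells/ml) exposed to HIV-1 IIIB for 1 h at 37°, washed free of unadsorbed virus, resuspended at […] and mixed with an equal volume of compound dilution; 3 days at 37°. Infection read by p24 antigen capture, at four concentrations relative to infected untreated cultures; EC50 = concentration inhibiting replication by 50%.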

H9 = test: Cytotoxicity against human H9 cells after 3 days; assay type: cell-based; details: H9, 72 h
Outline: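 Uninfected H9 lymphocytes cultured with an equal volume of compound dilution for 3 days at 37°. Cell density then counted; IC50 = concentration inhibiting lymphocyte growth by 50%.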

[2] = target: Protein kinase C beta type (Homo sapiens, UniProt P05771); test: Inhibition of PKC beta2
Sequence of Protein kinase C beta type (P05771 whole entry): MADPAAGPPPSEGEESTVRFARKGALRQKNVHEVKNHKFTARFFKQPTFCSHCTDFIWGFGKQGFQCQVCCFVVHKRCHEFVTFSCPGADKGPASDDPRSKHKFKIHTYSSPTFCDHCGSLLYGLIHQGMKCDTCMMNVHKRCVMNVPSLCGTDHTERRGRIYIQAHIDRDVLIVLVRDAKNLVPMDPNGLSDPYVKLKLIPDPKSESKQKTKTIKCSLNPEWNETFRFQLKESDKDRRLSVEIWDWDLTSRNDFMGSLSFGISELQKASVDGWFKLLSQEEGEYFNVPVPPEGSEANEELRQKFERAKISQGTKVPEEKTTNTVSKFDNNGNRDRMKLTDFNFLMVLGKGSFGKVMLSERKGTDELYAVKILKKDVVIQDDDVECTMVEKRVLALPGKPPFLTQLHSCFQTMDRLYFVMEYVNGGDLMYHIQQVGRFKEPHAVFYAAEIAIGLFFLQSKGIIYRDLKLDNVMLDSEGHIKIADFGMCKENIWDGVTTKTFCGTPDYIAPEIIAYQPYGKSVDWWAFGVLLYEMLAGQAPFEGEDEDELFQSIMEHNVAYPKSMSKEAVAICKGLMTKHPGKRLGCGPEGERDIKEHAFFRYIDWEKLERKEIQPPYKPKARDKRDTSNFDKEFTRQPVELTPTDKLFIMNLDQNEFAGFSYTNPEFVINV
Outline: (§1)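 Purified PKC isoenzyme (20 ng) starts the reaction. Mix: phosphatidylserine 40 µg/ml/diacylglycerol 1.76 µg/ml vesicles, 20 mM HEPES pH 7.5, 10 mM MgCl2, 200 µg/ml histone substrate, 100 µM CaCl2, 47.5 µM EGTA, 20 µM [32P]ATP; compounds in DMSO. 10 min at 30°, stopped with cold TCA plus BSA, precipitate filtered and scintillation-counted.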

[3] = target: T1, Protein kinase C epsilon type (Homo sapiens, UniProt Q02156); test: Inhibition of PKC epsilon; outline: as §1
T1 sequence (Q02156 whole entry): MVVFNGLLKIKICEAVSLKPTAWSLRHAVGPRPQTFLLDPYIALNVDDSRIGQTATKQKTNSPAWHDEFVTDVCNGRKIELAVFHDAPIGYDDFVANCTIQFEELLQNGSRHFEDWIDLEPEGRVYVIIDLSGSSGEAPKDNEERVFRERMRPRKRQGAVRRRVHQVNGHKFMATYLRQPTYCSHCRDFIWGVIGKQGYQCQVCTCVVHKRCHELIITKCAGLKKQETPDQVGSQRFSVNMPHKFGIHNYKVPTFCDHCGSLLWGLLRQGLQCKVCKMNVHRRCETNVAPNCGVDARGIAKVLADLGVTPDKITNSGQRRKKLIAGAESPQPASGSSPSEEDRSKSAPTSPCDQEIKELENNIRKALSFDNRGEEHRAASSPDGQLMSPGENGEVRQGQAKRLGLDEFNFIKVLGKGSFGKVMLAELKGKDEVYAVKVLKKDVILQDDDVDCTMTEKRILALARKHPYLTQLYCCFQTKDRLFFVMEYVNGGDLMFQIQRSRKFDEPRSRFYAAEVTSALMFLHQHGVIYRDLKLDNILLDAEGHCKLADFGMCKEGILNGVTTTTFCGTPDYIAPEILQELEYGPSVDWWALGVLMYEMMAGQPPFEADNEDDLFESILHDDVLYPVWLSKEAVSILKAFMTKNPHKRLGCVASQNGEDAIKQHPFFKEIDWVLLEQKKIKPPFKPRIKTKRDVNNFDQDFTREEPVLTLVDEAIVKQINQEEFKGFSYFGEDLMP

[4] = Therapeutic index, IC50 for human H9 cells to EC50 for HIV1 3B; assay type: cell-based; details: read-out: Ratio IC50/EC50
[5] = target: Protein kinase C delta type (Homo sapiens, UniProt Q05655); test: Inhibition of PKC delta; outline: as §1
Sequence of Protein kinase C delta type (Q05655 whole entry): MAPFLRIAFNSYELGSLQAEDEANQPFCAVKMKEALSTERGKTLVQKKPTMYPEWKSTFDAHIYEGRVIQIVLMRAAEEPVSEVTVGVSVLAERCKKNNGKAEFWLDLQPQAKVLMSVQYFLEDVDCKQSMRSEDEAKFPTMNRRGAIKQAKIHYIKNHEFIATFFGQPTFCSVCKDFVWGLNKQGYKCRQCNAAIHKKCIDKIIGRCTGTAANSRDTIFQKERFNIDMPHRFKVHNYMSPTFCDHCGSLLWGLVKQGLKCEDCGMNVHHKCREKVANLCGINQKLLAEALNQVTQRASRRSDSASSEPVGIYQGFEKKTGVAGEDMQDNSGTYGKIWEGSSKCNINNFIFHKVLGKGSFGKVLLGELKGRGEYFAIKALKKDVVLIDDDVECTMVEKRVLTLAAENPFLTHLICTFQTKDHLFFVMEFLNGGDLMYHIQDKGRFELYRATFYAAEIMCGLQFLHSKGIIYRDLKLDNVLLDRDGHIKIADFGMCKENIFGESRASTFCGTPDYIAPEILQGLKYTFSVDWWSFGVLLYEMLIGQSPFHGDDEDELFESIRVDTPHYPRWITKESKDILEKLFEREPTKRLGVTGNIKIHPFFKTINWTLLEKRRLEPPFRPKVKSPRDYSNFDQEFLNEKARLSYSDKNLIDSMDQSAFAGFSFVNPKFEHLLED

[6] = target: Protein kinase C gamma type (Homo sapiens, UniProt P05129); test: Inhibition of PKC gamma; outline: as §1

Compound	pEC50 [1]	pIC50 (H9)	pIC50 [2]	pIC50 [3]	selectivity ratio [4]	pIC50 [5]	pIC50 [6]
C=C(C)[C@@H]1CC[C@]2(C(=O)O)CC[C@]3(C)[C@H](CC[C@@H]4[C@@]5(C)CC[C@H](OC(C)=O)C(C)(C)[C@@H]5CC[C@]43C)[C@@H]12	4.60	4.70	< 3.82	< 3.82	0.8	–	–
C=C(C)[C@@H]1CC[C@]2(C(=O)O)CC[C@]3(C)[C@H](CC[C@@H]4[C@@]5(C)CC[C@H](OC(=O)CCC(=O)O)C(C)(C)[C@@H]5CC[C@]43C)[C@@H]12	5.40	4.80	< 3.82	< 3.82	4	4.31	–
C=C(C)[C@@H]1CC[C@]2(C(=O)O)CC[C@]3(C)[C@H](CC[C@@H]4[C@@]5(C)CC[C@H](OC(=O)/C=C/C)C(C)(C)[C@@H]5CC[C@]43C)[C@@H]12	4.72	4.32	< 3.82	< 3.82	2.5	–	–
C=C(C)[C@@H]1CC[C@]2(C(=O)O)CC[C@]3(C)[C@H](CC[C@@H]4[C@@]5(C)CC[C@H](OS(=O)(=O)O)C(C)(C)[C@@H]5CC[C@]43C)[C@@H]12	4.70	4.46	< 3.82	< 3.82	1.7	–	4.43
C=C(C)[C@@H]1CC[C@]2(C(=O)OCC(=O)OC)CC[C@]3(C)[C@H](CC[C@@H]4[C@@]5(C)CC[C@H](O)C(C)(C)[C@@H]5CC[C@]43C)[C@@H]12	4.77	4.59	< 3.82	< 3.82	1.5	–	–
C=C(C)[C@@H]1CC[C@]2(C(=O)O)CC[C@]3(C)[C@H](CC[C@@H]4[C@@]5(C)CC[C@H](OC(=O)c6ccccc6)C(C)(C)[C@@H]5CC[C@]43C)[C@@H]12	4.82	4.82	< 3.82	< 3.82	1	–	4.13
C=C(C)[C@@H]1CC[C@]2(C(=O)O)CC[C@]3(C)[C@H](CC[C@@H]4[C@@]5(C)CC[C@H](O)C(C)(C)[C@@H]5CC[C@]43C)[C@@H]12 [BETULINIC ACID]	5.85	–	< 3.82	< 3.82	–	–	–
C=C(C)[C@@H]1CC[C@]2(CO)CC[C@]3(C)[C@H](CC[C@@H]4[C@@]5(C)CC[C@H](O)C(C)(C)[C@@H]5CC[C@]43C)[C@@H]12 [BETULIN]	4.64	4.35	< 3.82	< 3.82	1.9	–	–
CC(C)[C@@H]1CC[C@]2(C(=O)O)CC[C@]3(C)C(CCC4[C@@]5(C)CC[C@H](O)C(C)(C)C5CC[C@]43C)C12 (stereo partly drawn) [DIHYDROBETULINIC ACID]	6.05	–	< 3.82	< 3.82	14	4.34	–
CC(=O)[C@@H]1CC[C@]2(C(=O)O)CC[C@]3(C)[C@H](CC[C@@H]4[C@@]5(C)CC[C@H](O)C(C)(C)[C@@H]5CC[C@]43C)[C@@H]12 [PLATANIC ACID]	5.19	4.05	< 3.82	< 3.82	13	–	–
Cc1cn([C@H]2C[C@H](N=[N+]=[N-])[C@@H](CO)O2)c(=O)[nH]c1=O [ZIDOVUDINE]	–	–	< 3.82	< 3.82	–	–	–
